From ChEMBL document CHEMBL2413001, “Exploring pyrimidine-substituted curcumin analogues: design, synthesis and effects on EGFR signaling” (Bioorg Med Chem, 2013)
Blank lines part the entries; values can stand above or below the compound they belong to. The source made the active and inactive calls. No cut-off for these calls is given here.

How the values were obtained:
HT-29 [1] = assay: Cytotoxicity against human HT-29 cells assessed as growth inhibition after 48 hrs by resazurin assay; format: functional, cell-based; conditions: for IC50: HT-29, 48 h
Procedure, shortened: (§1)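 HCT116 or HT29 seeded at 2000 cells/well, grown 24 h, then given fresh complete McCoy's 5A (5% FBS, 0.1% DMSO final) containing serial compound concentrations for 48 h. Resazurin was added for 16 h and fluorescence read at ex 544/em 595 nm as a measure of living cells. IC50 was calculated by the Logit approach; values are mean ± SD.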

HCT-116 [2] = assay: Cytotoxicity against human HCT116 cells assessed as growth inhibition after 48 hrs by resazurin assay; format: functional, cell-based; conditions: for IC50: HCT-116, 48 h; procedure, shortened: as §1
HCT-116 [3] = assay: Induction of apoptosis in human HCT116 cells assessed as ratio of Bax to Bcl-2 expression at 5 uM after 72 hrs by Western blot analysis relative to control; format: functional
Procedure, shortened: (§2)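 HCT116 only, seeded at 8 × 10⁴ cells/ml in 15 cm dishes for 24 h, then treated for 72 h at 20 µM or at 5, 10 and 20 µM. Lysed in Triton lysis buffer (pH 7.5) with inhibitors, sonicated, and protein assayed by BCA. Western blots were developed by ECL. Band intensities were normalized to β-actin, as means of three independent experiments; the Bax/Bcl-2 ratio was expressed relative to untreated control.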

HCT-116 [4] = assay: Induction of apoptosis in human HCT116 cells assessed as ratio of Bax to Bcl-2 expression at 10 uM after 72 hrs by Western blot analysis relative to control; format: functional; procedure, shortened: as §2
HCT-116 [5] = assay: Induction of apoptosis in human HCT116 cells assessed as ratio of Bax to Bcl-2 expression at 20 uM after 72 hrs by Western blot analysis relative to control; format: functional; procedure, shortened: as §2
HCT-116 [6] = assay: Induction of apoptosis in human HCT116 cells assessed as increase in Bax expression after 72 hrs by Western blot analysis; format: functional, cell-based; procedure, shortened: as §2
HCT-116 [7] = assay: Induction of apoptosis in human HCT116 cells assessed as reduction in Bcl-2 expression after 72 hrs by Western blot analysis; format: functional, cell-based; procedure, shortened: as §2
HCT-116 [8] = assay: Induction of apoptosis in human HCT116 cells assessed as effect on HSP-90 expression after 72 hrs by Western blot analysis; format: functional, cell-based; procedure, shortened: as §2
HCT-116 [9] = assay: Induction of apoptosis in human HCT116 cells assessed as effect on HSP-70 expression after 72 hrs by Western blot analysis; format: functional, cell-based; procedure, shortened: as §2
HCT-116 [10] = assay: Induction of apoptosis in human HCT116 cells assessed as PARP cleavage after 72 hrs by Western blot analysis; format: functional, cell-based; procedure, shortened: as §2
HCT-116 [11] = assay: Induction of apoptosis in human HCT116 cells assessed as caspase-3 activation after 72 hrs by Western blot analysis; format: functional, cell-based; procedure, shortened: as §2
[12] = molecular target: Epidermal growth factor receptor (Homo sapiens) (UniProt P00533); assay: Inhibition of EGFR signaling in human HCT116 cells assessed as effect on CDK4 expression at 5 to 20 uM after 24 hrs by Western blot analysis; format: cell-based; conditions: HCT-116
[13] = molecular target: Epidermal growth factor receptor (Homo sapiens) (UniProt P00533); assay: Inhibition of EGFR signaling in human HCT116 cells assessed as inhibition of Rb expression after 24 hrs by Western blot analysis; format: cell-based; conditions: HCT-116
[14] = molecular target: Epidermal growth factor receptor (Homo sapiens) (UniProt P00533); assay: Inhibition of EGFR signaling in human HCT116 cells assessed as effect on CDK2 expression at 5 to 20 uM after 24 hrs by Western blot analysis; format: cell-based; conditions: HCT-116
[15] = molecular target: Epidermal growth factor receptor (Homo sapiens) (UniProt P00533); assay: Inhibition of EGFR signaling in human HCT116 cells assessed as inhibition of cyclin E1 expression after 24 hrs by Western blot analysis; format: cell-based; conditions: HCT-116
[16] = molecular target: Epidermal growth factor receptor (Homo sapiens) (UniProt P00533); assay: Inhibition of EGFR signaling in human HCT116 cells assessed as inhibition of cyclin D1 expression after 24 hrs by Western blot analysis; format: cell-based; conditions: HCT-116
[17] = molecular target: Epidermal growth factor receptor (Homo sapiens) (UniProt P00533); assay: Inhibition of EGFR signaling in human HCT116 cells assessed as induction of p21 WAF-1/CIP-1 expression at 5 uM after 24 hrs by Western blot analysis relative to control; format: cell-based; conditions: HCT-116
[18] = molecular target: Epidermal growth factor receptor (Homo sapiens) (UniProt P00533); assay: Inhibition of EGFR signaling in human HCT116 cells assessed as induction of p21 WAF-1/CIP-1 expression at 10 uM after 24 hrs by Western blot analysis relative to control; format: cell-based; conditions: HCT-116
[19] = molecular target: Epidermal growth factor receptor (Homo sapiens) (UniProt P00533); assay: Inhibition of EGFR signaling in human HCT116 cells assessed as induction of p21 WAF-1/CIP-1 expression at 20 uM after 24 hrs by Western blot analysis relative to control; format: cell-based; conditions: HCT-116
HCT-116 [20] = assay: Cell cycle arrest in human HCT116 cells assessed as accumulation at G0/G1 phase at 5 uM after 24 hrs by flow cytometry relative to control; format: functional, cell-based
Procedure, shortened: (§3)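 HCT116 or HT29 cells seeded at 4 × 10⁴ cells/ml in 6-well plates and left 24 h to attach, then exposed for 24 h in complete McCoy's 5A (5% FBS) with 0.1% DMSO final, at 5, 10 or 20 µM. Floating and trypsinized cells were pooled, PBS-washed, fixed overnight in 70% ethanol at 4 °C and stained with PI/RNase for 15 min at room temperature. Flow DNA content gave G0/G1, S and G2/M fractions as fold of control, from three independent assays.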

HT-29 [21] = assay: Cell cycle arrest in human HT-29 cells assessed as accumulation at G0/G1 phase at 5 uM after 24 hrs by flow cytometry relative to control; format: functional, cell-based; procedure, shortened: as §3
HT-29 [22] = assay: Cell cycle arrest in human HT-29 cells assessed as increase in G2/M population at 10 uM after 24 hrs by flow cytometry relative to control; format: functional; procedure, shortened: as §3
HT-29 [23] = assay: Cell cycle arrest in human HT-29 cells assessed as increase in G2/M population at 5 uM after 24 hrs by flow cytometry relative to control; format: functional; procedure, shortened: as §3
HT-29 [24] = assay: Cell cycle arrest in human HT-29 cells assessed as increase in G2/M population at 20 uM after 24 hrs by flow cytometry relative to control; format: functional; procedure, shortened: as §3
HCT-116 [25] = assay: Cell cycle arrest in human HCT116 cells assessed as increase in G2/M population at 10 uM after 24 hrs by flow cytometry relative to control; format: functional; procedure, shortened: as §3
HCT-116 [26] = assay: Cell cycle arrest in human HCT116 cells assessed as increase in G2/M population at 5 uM after 24 hrs by flow cytometry relative to control; format: functional; procedure, shortened: as §3
HCT-116 [27] = assay: Cell cycle arrest in human HCT116 cells assessed as increase in G2/M population at 20 uM after 24 hrs by flow cytometry relative to control; format: functional; procedure, shortened: as §3
HCT-116 [28] = assay: Inhibition of EGFR protein expression in human HCT116 cells after 72 hrs by Western blot analysis; format: functional, cell-based
Procedure, shortened: (§4)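 HCT116 or HT29 seeded at 8 × 10⁴ cells/ml in 15 cm dishes for 24 h, then treated for 72 h at 20 µM or at 5, 10 and 20 µM. Whole-cell lysates were made in Tris-HCl/NaCl/Triton buffer with phosphatase and protease inhibitors (pH 7.5), sonicated and cleared at 10,000g; protein was measured by BCA. Blots were blocked in 5% milk/TBST and developed by ECL. P-EGFR(Tyr1068) and total EGFR bands were normalized to β-tubulin, as means of three experiments.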

HT-29 [29] = assay: Inhibition of EGFR protein expression in human HT-29 cells after 72 hrs by Western blot analysis; format: functional, cell-based; procedure, shortened: as §4
[30] = molecular target: Epidermal growth factor receptor (Homo sapiens) (UniProt P00533); assay: Inhibition of EGFR phosphorylation at Tyr1068 residue in human HCT116 cells after 72 hrs by Western blot analysis; format: cell-based; conditions: HCT-116; procedure, shortened: as §4
[31] = molecular target: Epidermal growth factor receptor (Homo sapiens) (UniProt P00533); assay: Inhibition of EGFR phosphorylation at Tyr1068 residue in human HT-29 cells after 72 hrs by Western blot analysis; format: cell-based; procedure, shortened: as §4

Chain of Epidermal growth factor receptor (Homo sapiens) (P00533 whole entry): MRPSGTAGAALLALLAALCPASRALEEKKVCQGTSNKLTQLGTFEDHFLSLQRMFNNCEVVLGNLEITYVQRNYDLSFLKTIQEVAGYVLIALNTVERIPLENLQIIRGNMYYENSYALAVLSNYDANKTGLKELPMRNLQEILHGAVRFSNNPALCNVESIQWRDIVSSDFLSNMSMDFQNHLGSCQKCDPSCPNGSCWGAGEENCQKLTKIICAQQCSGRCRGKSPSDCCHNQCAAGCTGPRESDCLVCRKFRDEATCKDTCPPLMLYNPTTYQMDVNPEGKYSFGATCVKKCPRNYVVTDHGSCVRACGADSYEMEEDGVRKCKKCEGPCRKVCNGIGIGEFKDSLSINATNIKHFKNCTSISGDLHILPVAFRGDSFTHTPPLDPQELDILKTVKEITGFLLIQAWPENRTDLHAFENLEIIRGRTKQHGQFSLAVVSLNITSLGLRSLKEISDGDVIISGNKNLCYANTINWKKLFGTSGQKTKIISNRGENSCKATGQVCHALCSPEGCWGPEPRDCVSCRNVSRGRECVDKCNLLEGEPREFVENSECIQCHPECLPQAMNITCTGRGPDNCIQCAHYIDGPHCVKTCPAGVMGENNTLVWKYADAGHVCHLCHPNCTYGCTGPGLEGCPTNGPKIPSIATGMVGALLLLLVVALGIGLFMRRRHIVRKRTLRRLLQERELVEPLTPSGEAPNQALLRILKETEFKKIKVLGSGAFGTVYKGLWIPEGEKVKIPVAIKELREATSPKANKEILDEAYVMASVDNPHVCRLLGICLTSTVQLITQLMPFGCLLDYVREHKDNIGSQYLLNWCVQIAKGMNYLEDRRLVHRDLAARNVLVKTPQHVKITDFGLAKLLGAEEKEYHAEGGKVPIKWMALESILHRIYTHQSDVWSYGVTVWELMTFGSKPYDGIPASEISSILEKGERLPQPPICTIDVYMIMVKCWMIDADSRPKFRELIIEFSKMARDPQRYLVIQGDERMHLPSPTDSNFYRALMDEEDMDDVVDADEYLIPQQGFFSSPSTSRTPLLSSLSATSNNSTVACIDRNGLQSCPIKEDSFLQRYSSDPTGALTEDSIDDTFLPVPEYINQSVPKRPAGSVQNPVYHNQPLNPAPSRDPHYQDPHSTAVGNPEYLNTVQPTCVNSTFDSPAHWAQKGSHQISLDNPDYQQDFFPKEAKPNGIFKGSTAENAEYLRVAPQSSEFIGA

SMILES: COc1cc(/C=C/c2cc(/C=C/c3cc(OC)c(OC)c(OC)c3)nc(NCCCO)n2)cc(OC)c1OC
- growth inhibition (GI) (HT-29 [1]): Dose-dependent effect
- IC50 (HT-29 [1]): 12.4 µM
- growth inhibition (GI) (HCT-116 [2]): Dose-dependent effect
- IC50 (HCT-116 [2]): 7.4 µM

SMILES: COc1ccc(/C=C/c2cc(/C=C/c3ccc(OC)c(OC)c3)nc(NCCCO)n2)cc1OC
- growth inhibition (GI) (HT-29 [1]): Dose-dependent effect
- IC50 (HT-29 [1]): 12.8 µM
- growth inhibition (GI) (HCT-116 [2]): Dose-dependent effect
- IC50 (HCT-116 [2]): 9.9 µM

- inhibition [12]: inactive
- inhibition [13]: Dose-dependent effect
- inhibition [14]: inactive
- inhibition [15]: Dose-dependent effect
- inhibition [16]: Dose-dependent effect
- fold change (FC) [17]: 21.4
- fold change (FC) [18]: 28.6
- fold change (FC) [19]: 25.7
- inhibition [30]: Dose-dependent effect
- inhibition [31]: Dose-dependent effect
SMILES: COc1ccc(/C=C/c2cc(/C=C/c3ccc(OC)c(OC)c3)nc(NCCO)n2)cc1OC
- Ratio (HCT-116 [3]): 2.1
- Ratio (HCT-116 [4]): 17
- Ratio (HCT-116 [5]): 19
- Activity (HCT-116 [6]): Dose-dependent effect
- Activity (HCT-116 [7]): Dose-dependent effect
- Activity (HCT-116 [8]): Dose-dependent effect
- Activity (HCT-116 [9]): Dose-dependent effect
- Activity (HCT-116 [10]): Dose-dependent effect
- Activity (HCT-116 [11]): Dose-dependent effect
- Activity (HCT-116 [20]): Active
- Activity (HT-29 [21]): Active
- fold change (FC) (HT-29 [22]): 1.94
- fold change (FC) (HT-29 [23]): 1.86
- fold change (FC) (HT-29 [24]): 2.4
- fold change (FC) (HCT-116 [25]): 1.78
- fold change (FC) (HCT-116 [26]): 1.54
- fold change (FC) (HCT-116 [27]): 2.05
- inhibition (HCT-116 [28]): Dose-dependent effect
- inhibition (HT-29 [29]): Dose-dependent effect
- growth inhibition (GI) (HT-29 [1]): Dose-dependent effect
- IC50 (HT-29 [1]): 7.1 µM
- growth inhibition (GI) (HCT-116 [2]): Dose-dependent effect
- IC50 (HCT-116 [2]): 6.2 µM
